Data reported in ChEMBL document CHEMBL5550111, “Design, synthesis and biological evaluation of aryloxy thiophosphoramidate triesters of anticancer nucleoside analogues” (Bioorg Med Chem, 2024).
pIC50: −log10 of the molar value.

Columns and labels:
NCI-H1975 = assay: Cytotoxicity against human NCI-H1975 cells assessed as maximum inhibition of cell viability upto 198 uM incubated for 72 hrs by MTS assay relative to control; type: functional; conditions: up to 198 µM
Outline: (§1)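 Cells seeded at 0.5 to 100 × 10^3 per well the day before drug addition, then exposed to compound for 72 h. MTS added afterwards, with a further 4 h at 37 °C, and absorbance read. Tested in duplicate at 9 serial 3.16-fold dilutions, top concentration 198 μM. MI% is the maximum inhibition of viability across the tested range.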

MDA-MB-231 = assay: Cytotoxicity against human MDA-MB-231 cells assessed as maximum inhibition of cell viability upto 198 uM incubated for 72 hrs by MTS assay relative to control; type: functional; conditions: up to 198 µM; outline: as §1
RT112/84 [1] = assay: Cytotoxicity against human RT112/84 cells assessed as inhibition of cell viability incubated for 72 hrs by MTS assay; type: functional, cell-based; conditions: RT112/84, 72 h
Outline: (§2)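 Cells seeded at 0.5 to 100 × 10^3 per well the day before treatment, then exposed for 72 h to 9 serial concentrations (3.16-fold dilutions, top 198 μM), in duplicate. MTS added for a final 4 h at 37 °C and absorbance read. IC50 is the concentration giving 50% loss of viability. MI% is the maximum inhibition over the tested range.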

CAKI-2 [2] = assay: Cytotoxicity against human CAKI-2 cells assessed as maximum inhibition of cell viability upto 198 uM incubated for 72 hrs by MTS assay relative to control; type: functional; conditions: up to 198 µM; outline: as §1
RPMI-8226 [3] = assay: Cytotoxicity against human RPMI-8226 cells assessed as maximum inhibition of cell viability upto 198 uM incubated for 72 hrs by MTS assay relative to control; type: functional; conditions: up to 198 µM; outline: as §1
HT-29 [4] = assay: Cytotoxicity against human HT-29 cells assessed as inhibition of cell viability incubated for 72 hrs by MTS assay; type: functional, cell-based; conditions: HT-29, 72 h; outline: as §2
A498 [5] = assay: Cytotoxicity against human A498 cells assessed as inhibition of cell viability incubated for 72 hrs by MTS assay; type: functional, cell-based; conditions: A498, 72 h; outline: as §2
A498 [6] = assay: Cytotoxicity against human A498 cells assessed as maximum inhibition of cell viability upto 198 uM incubated for 72 hrs by MTS assay relative to control; type: functional; conditions: up to 198 µM; outline: as §1
RL [7] = assay: Cytotoxicity against human RL cells assessed as inhibition of cell viability incubated for 72 hrs by MTS assay; type: functional, cell-based; outline: as §2
BXPC-3 [8] = assay: Cytotoxicity against human BXPC-3 cells assessed as inhibition of cell viability incubated for 72 hrs by MTS assay; type: functional, cell-based; conditions: BXPC-3, 72 h; outline: as §2
MOLT-4 [9] = assay: Cytotoxicity against human MOLT-4 cells assessed as inhibition of cell viability incubated for 72 hrs by MTS assay; type: functional, cell-based; conditions: MOLT-4, 72 h; outline: as §2
[10] = Cytotoxicity against human T24/83 cells assessed as maximum inhibition of cell viability upto 198 uM incubated for 72 hrs by MTS assay relative to control; type: functional; conditions: up to 198 µM; outline: as §1
PANC-1 [11] = assay: Cytotoxicity against human PANC-1 cells assessed as inhibition of cell viability incubated for 72 hrs by MTS assay; type: functional, cell-based; conditions: PANC-1, 72 h; outline: as §2
BXPC-3 [12] = assay: Cytotoxicity against human BXPC-3 cells assessed as maximum inhibition of cell viability upto 198 uM incubated for 72 hrs by MTS assay relative to control; type: functional; conditions: up to 198 µM; outline: as §1
5637 [13] = assay: Cytotoxicity against human 5637 cells assessed as maximum inhibition of cell viability upto 198 uM incubated for 72 hrs by MTS assay relative to control; type: functional; conditions: up to 198 µM; outline: as §1
SK-MES-1 [14] = assay: Cytotoxicity against human SK-MES-1 cells assessed as inhibition of cell viability incubated for 72 hrs by MTS assay; type: functional, cell-based; conditions: SK-MES-1, 72 h; outline: as §2
[15] = Cytotoxicity against human T24/83 cells assessed as inhibition of cell viability incubated for 72 hrs by MTS assay; type: functional, cell-based; conditions: T24/83, 72 h; outline: as §2
RT112/84 [16] = assay: Cytotoxicity against human RT112/84 cells assessed as maximum inhibition of cell viability upto 198 uM incubated for 72 hrs by MTS assay relative to control; type: functional; conditions: up to 198 µM; outline: as §1
K562 [17] = assay: Cytotoxicity against human K562 cells assessed as maximum inhibition of cell viability upto 198 uM incubated for 72 hrs by MTS assay relative to control; type: functional; conditions: up to 198 µM; outline: as §1
CAKI-2 [18] = assay: Cytotoxicity against human CAKI-2 cells assessed as inhibition of cell viability incubated for 72 hrs by MTS assay; type: functional, cell-based; conditions: CAKI-2, 72 h; outline: as §2
A2780 [19] = assay: Cytotoxicity against human A2780 cells assessed as maximum inhibition of cell viability upto 198 uM incubated for 72 hrs by MTS assay relative to control; type: functional; conditions: up to 198 µM; outline: as §1
OVCAR-3 [20] = assay: Cytotoxicity against human OVCAR-3 cells assessed as inhibition of cell viability incubated for 72 hrs by MTS assay; type: functional, cell-based; conditions: OVCAR-3, 72 h; outline: as §2
COLO 205 [21] = assay: Cytotoxicity against human COLO 205 cells assessed as inhibition of cell viability incubated for 72 hrs by MTS assay; type: functional, cell-based; conditions: COLO 205, 72 h; outline: as §2
MIA PaCa-2 [22] = assay: Cytotoxicity against human MIA PaCa-2 cells assessed as maximum inhibition of cell viability upto 198 uM incubated for 72 hrs by MTS assay relative to control; type: functional; conditions: up to 198 µM; outline: as §1
COLO 205 [23] = assay: Cytotoxicity against human COLO 205 cells assessed as maximum inhibition of cell viability upto 198 uM incubated for 72 hrs by MTS assay relative to control; type: functional; conditions: up to 198 µM; outline: as §1
RPMI-8226 [24] = assay: Cytotoxicity against human RPMI-8226 cells assessed as inhibition of cell viability incubated for 72 hrs by MTS assay; type: functional, cell-based; conditions: RPMI-8226, 72 h; outline: as §2
K562 [25] = assay: Cytotoxicity against human K562 cells assessed as inhibition of cell viability incubated for 72 hrs by MTS assay; type: functional, cell-based; conditions: K562, 72 h; outline: as §2
RL [26] = assay: Cytotoxicity against human RL cells assessed as maximum inhibition of cell viability upto 198 uM incubated for 72 hrs by MTS assay relative to control; type: functional; conditions: up to 198 µM; outline: as §1
[27] = Cytotoxicity against human ACHN-luc2 cells assessed as inhibition of cell viability incubated for 72 hrs by MTS assay; type: functional, cell-based; conditions: ACHN-luc2, 72 h; outline: as §2
HT-29 [28] = assay: Cytotoxicity against human HT-29 cells assessed as maximum inhibition of cell viability upto 198 uM incubated for 72 hrs by MTS assay relative to control; type: functional; conditions: up to 198 µM; outline: as §1
SK-MES-1 [29] = assay: Cytotoxicity against human SK-MES-1 cells assessed as maximum inhibition of cell viability upto 198 uM incubated for 72 hrs by MTS assay relative to control; type: functional; conditions: up to 198 µM; outline: as §1
MOLT-4 [30] = assay: Cytotoxicity against human MOLT-4 cells assessed as maximum inhibition of cell viability upto 198 uM incubated for 72 hrs by MTS assay relative to control; type: functional; conditions: up to 198 µM; outline: as §1
PC-3 [31] = assay: Cytotoxicity against human PC-3 cells assessed as inhibition of cell viability incubated for 72 hrs by MTS assay; type: functional, cell-based; conditions: PC-3, 72 h; outline: as §2
MCF7 = assay: Cytotoxicity against human MCF7 cells assessed as maximum inhibition of cell viability upto 198 uM incubated for 72 hrs by MTS assay relative to control; type: functional; conditions: up to 198 µM; outline: as §1
KG-1 [32] = assay: Cytotoxicity against human KG-1 cells assessed as inhibition of cell viability incubated for 72 hrs by MTS assay; type: functional, cell-based; conditions: KG-1, 72 h; outline: as §2
HL-60 [33] = assay: Cytotoxicity against human HL-60 cells assessed as maximum inhibition of cell viability upto 198 uM incubated for 72 hrs by MTS assay relative to control; type: functional; conditions: up to 198 µM; outline: as §1
HepG2 [34] = assay: Cytotoxicity against human HepG2 cells assessed as inhibition of cell viability incubated for 72 hrs by MTS assay; type: functional, cell-based; conditions: HepG2, 72 h; outline: as §2
5637 [35] = assay: Cytotoxicity against human 5637 cells assessed as inhibition of cell viability incubated for 72 hrs by MTS assay; type: functional, cell-based; conditions: Homo sapiens, 5637, 72 h; outline: as §2
PANC-1 [36] = assay: Cytotoxicity against human PANC-1 cells assessed as maximum inhibition of cell viability upto 198 uM incubated for 72 hrs by MTS assay relative to control; type: functional; conditions: up to 198 µM; outline: as §1
A2780 [37] = assay: Cytotoxicity against human A2780 cells assessed as inhibition of cell viability incubated for 72 hrs by MTS assay; type: functional, cell-based; conditions: A2780, 72 h; outline: as §2
HepG2 [38] = assay: Cytotoxicity against human HepG2 cells assessed as maximum inhibition of cell viability upto 198 uM incubated for 72 hrs by MTS assay relative to control; type: functional; conditions: up to 198 µM; outline: as §1
PC-3 [39] = assay: Cytotoxicity against human PC-3 cells assessed as maximum inhibition of cell viability upto 198 uM incubated for 72 hrs by MTS assay relative to control; type: functional; conditions: up to 198 µM; outline: as §1
[40] = Cytotoxicity against human ACHN-luc2 cells assessed as maximum inhibition of cell viability upto 198 uM incubated for 72 hrs by MTS assay relative to control; type: functional; conditions: up to 198 µM; outline: as §1
KG-1 [41] = assay: Cytotoxicity against human KG-1 cells assessed as maximum inhibition of cell viability upto 198 uM incubated for 72 hrs by MTS assay relative to control; type: functional; conditions: up to 198 µM; outline: as §1
MIA PaCa-2 [42] = assay: Cytotoxicity against human MIA PaCa-2 cells assessed as inhibition of cell viability incubated for 72 hrs by MTS assay; type: functional, cell-based; conditions: MIA PaCa-2, 72 h; outline: as §2
HL-60 [43] = assay: Cytotoxicity against human HL-60 cells assessed as inhibition of cell viability incubated for 72 hrs by MTS assay; type: functional, cell-based; conditions: HL-60, 72 h; outline: as §2
OVCAR-3 [44] = assay: Cytotoxicity against human OVCAR-3 cells assessed as maximum inhibition of cell viability upto 198 uM incubated for 72 hrs by MTS assay relative to control; type: functional; conditions: up to 198 µM; outline: as §1

CC(=O)O[C@H]1C(=O)[C@@]2(C)[C@H]([C@H](OC(=O)c3ccccc3)[C@]3(O)C[C@H](OC(=O)[C@H](O)[C@@H](NC(=O)c4ccccc4)c4ccccc4)C(C)=C1C3(C)C)[C@]1(OC(C)=O)CO[C@@H]1C[C@@H]2O [PACLITAXEL]
Imax (NCI-H1975): 75% | Imax (MDA-MB-231): 70% | pIC50 (RT112/84 [1]): 8.00 | Imax (CAKI-2 [2]): 78% | Imax (RPMI-8226 [3]): 95% | pIC50 (HT-29 [4]): 7.52 | pIC50 (A498 [5]): 7.70 | Imax (A498 [6]): 74% | pIC50 (RL [7]): 8.15 | pIC50 (BXPC-3 [8]): 8.30 | pIC50 (MOLT-4 [9]): 8.40 | Imax [10]: 97% | pIC50 (PANC-1 [11]): 8.52 | Imax (BXPC-3 [12]): 85% | Imax 5637 [13]: 95% | pIC50 (SK-MES-1 [14]): 8.00 | pIC50 [15]: 8.40 | Imax (RT112/84 [16]): 77% | Imax (K562 [17]): 87% | pIC50 (CAKI-2 [18]): 8.00 | Imax (A2780 [19]): 72% | pIC50 (OVCAR-3 [20]): 8.40 | pIC50 (COLO 205 [21]): 8.00 | Imax (MIA PaCa-2 [22]): 83% | Imax (COLO 205 [23]): 90% | pIC50 (RPMI-8226 [24]): 8.70 | pIC50 (K562 [25]): 7.89 | Imax (RL [26]): 63% | pIC50 [27]: 7.70 | Imax (HT-29 [28]): 79% | Imax (SK-MES-1 [29]): 77% | Imax (MOLT-4 [30]): 99% | pIC50 (PC-3 [31]): 8.00 | Imax (MCF7): 75% | pIC50 (KG-1 [32]): 7.17 | Imax (HL-60 [33]): 97% | pIC50 (HepG2 [34]): 7.22 | pIC50 5637 [35]: 8.70 | Imax (PANC-1 [36]): 56% | pIC50 (A2780 [37]): 8.10 | Imax (HepG2 [38]): 54% | Imax (PC-3 [39]): 62% | Imax [40]: 47% | Imax (KG-1 [41]): 79% | pIC50 (MIA PaCa-2 [42]): 8.52 | pIC50 (HL-60 [43]): 7.92 | Imax (OVCAR-3 [44]): 59%
